From ChEMBL document CHEMBL2203206, “Hesperetin: an inhibitor of the transforming growth factor-β (TGF-β) signaling pathway” (Eur J Med Chem, 2012)
Activity calls are given as the source filed them. No cut-off for these calls is given here.

How the values were obtained:
[1] = target: TGF-beta receptor type-2 (Homo sapiens) (UniProt P37173); experiment: Displacement of biotinylated TGF-beta1 from human TGF-beta type 2 receptor at 100 uM after 1 hr by avidin-FITC-based flow cytometry
Procedure, shortened: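 HeLa cells were incubated 1 h with 0.1% DMSO or 100 μM compound in the presence of biotinylated TGF-β1. Bound ligand was detected with avidin-FITC and fluorescence intensity read by flow cytometry.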

[2] = target: TGF-beta receptor type-2 (Homo sapiens) (UniProt P37173); experiment: Inhibition of TGF-beta1 induced TGF-beta type 2 receptor dimerization in human HeLa cells at 100 uM after 1 hr by single-molecule fluorescence microscopy; format: cell-based
Procedure, shortened: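 HeLa cells were transfected for 4 h with TβRII-GFP plasmid (0.2 μg/mL) to give low expression. They were given 0.1% DMSO or 100 μM compound for 1 h, then 15 min with 10 ng/mL TGF-β1 where stimulated. Live-cell TIRF imaging used 488-nm excitation at 10 Hz for 200 frames. Spot intensities were fitted with Gaussians to give monomer/dimer fractions; purified GFP served as monomer reference.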

HeLa [3] = experiment: Antagonist activity at human TGF-beta receptor in HeLa cells assessed as reduction in TGF-beta1-induced Smad3 phosphorylation at 100 uM after 1 hr by Western blot analysis; format: functional, cell-based
Procedure, shortened: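 Starved HeLa cells given 0.1% DMSO vehicle or 100 μM compound for 1 h, with or without TGF-β1. Lysates in Laemmli buffer were denatured 10 min at 95°C and run on 7.5% SDS gels, then transferred to PVDF. Blots were probed with p-Smad3 and Smad3 antibodies (1:1000) and detected by ECL.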

HeLa [4] = experiment: Antagonist activity at human TGF-beta receptor in HeLa cells assessed as suppression of nuclear translocation of Smad3 at 100 uM after 1 hr by immunofluorescence imaging; format: functional, cell-based
Procedure, shortened: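 HeLa cells were grown 24 h, then serum-starved 24 h and treated 1 h with 0.1% DMSO or 100 μM compound, ± TGF-β1. Cells were fixed in 4% paraformaldehyde, permeabilized with 0.1% Triton X-100 and blocked with 1% BSA/PBST. Staining used anti-Smad3 (1:200, overnight) and Alexa 488 secondary (1:500), imaged by confocal microscopy.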

HeLa [5] = experiment: Antagonist activity at human TGF-beta receptor in HeLa cells assessed as reduction in TGF-beta1-induced p21 expression at 100 uM after 24 hrs by Western blot analysis; format: functional, cell-based
Procedure, shortened: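 Starved HeLa cells exposed to vehicle (0.1% DMSO) or 100 μM compound for 24 h, with or without TGF-β1. Lysates were denatured at 95°C and separated on 7.5% SDS gels. PVDF blots were probed with anti-p21 (1:1000) and read by enhanced chemiluminescence.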

HeLa [6] = experiment: Antimigratory activity against human HeLa cells assessed as inhibition of TGF-beta1-induced cell migration at 100 uM after 24 hrs by scratch motility assay; format: functional, cell-based
Procedure, shortened: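 Confluent HeLa monolayers (1 × 10^6 cells/well), starved 24 h, were scratched with a pipette tip and washed. They then received 0.1% DMSO or 100 μM compound ± TGF-β1 for 24 h. Cells in five random fields of the scratch were counted and averaged per field.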

HeLa [7] = experiment: Cytotoxicity against human HeLa cells at 1 to 200 uM after 24 hrs by MTS proliferation assay; format: cell-based
Procedure, shortened: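 HeLa cells were seeded at 1 × 10^4 per well in complete medium for 24 h. They were then exposed to vehicle (0.1% DMSO) or 0–200 μM compound for 24 h. Proliferation was read with a CellTiter 96 Aqueous non-radioactive (MTS-type) assay.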

[8] = target: TGF-beta receptor type-2 (Homo sapiens) (UniProt P37173); experiment: Inhibition of TGF-beta1 induced TGF-beta type 2 receptor dimerization in human HeLa cells assessed as receptor dimers by bleaching-step counting assay (reference value: 39.9 +/- 2.5%); format: cell-based; parameters: scale not given: the % may be the effect or the level left
HeLa [9] = experiment: Antimigratory activity against human HeLa cells assessed as inhibition of TGF-beta1-induced cell invasion across collagen matrix at 100 uM after 24 hr by collagen-based cell Invasion assay

Chain of TGF-beta receptor type-2 (Homo sapiens) (P37173 whole entry): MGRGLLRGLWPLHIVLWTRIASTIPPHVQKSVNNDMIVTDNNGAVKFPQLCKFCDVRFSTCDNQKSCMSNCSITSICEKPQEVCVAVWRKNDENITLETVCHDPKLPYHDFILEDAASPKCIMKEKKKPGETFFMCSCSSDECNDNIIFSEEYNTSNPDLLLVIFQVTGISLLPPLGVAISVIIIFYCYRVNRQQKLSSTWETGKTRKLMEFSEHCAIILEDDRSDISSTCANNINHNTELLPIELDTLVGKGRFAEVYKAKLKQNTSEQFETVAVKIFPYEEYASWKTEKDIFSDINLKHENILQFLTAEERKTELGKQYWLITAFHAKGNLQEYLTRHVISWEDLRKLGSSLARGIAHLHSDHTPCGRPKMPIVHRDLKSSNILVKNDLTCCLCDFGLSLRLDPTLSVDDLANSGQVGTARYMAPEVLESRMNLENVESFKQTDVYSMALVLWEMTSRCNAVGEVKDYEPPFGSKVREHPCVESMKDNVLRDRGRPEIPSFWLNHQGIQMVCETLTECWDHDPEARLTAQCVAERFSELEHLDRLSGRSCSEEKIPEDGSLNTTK

- Activity [1]: Active
- inhibition [2]: 19.9%
- Activity [8]: 19.5%
SMILES: COc1ccc([C@@H]2CC(=O)c3c(O)cc(O)cc3O2)cc1O [HESPERETIN]
- inhibition (HeLa [3]): Active
- inhibition (HeLa [4]): Active
- inhibition (HeLa [5]): Active
- inhibition (HeLa [6]): Active
- Activity (HeLa [7]): Non-toxic
- inhibition (HeLa [9]): Active
